Assay results pooled from the literature.
Lines come from different studies, so protocols differ.
Target: Serine/threonine-protein kinase MARK2 (MARK2, Homo sapiens, UniProt Q7KZI7)

Cc1cc(O)c(-c2ccc([C@@H](C)CN(C)C)cc2)c2c1[nH]c(=O)c1sccc12  inhibition (enzyme activity, inhibitor; 0.1 µM): 4.31%
Cc1ccc(NC(=O)c2ccnc(C(F)(F)F)c2)cc1-c1cc(OCCO)nc(N2CCOCC2)c1  remaining binding (binding; 1 µM): 99%
C=CC(=O)N1CCC[C@@H](n2nc(-c3ccc(Oc4ccccc4)cc3)c3c(N)ncnc32)C1  inhibition (enzyme activity, inhibitor; 1 µM): 10%
COc1ccc2[nH]c3c4[nH]c5ccc(OC)cc5c4c4c(c3c2c1)C(=O)NC4=O  remaining binding (binding; 1 µM): 71%
C1=C/COCc2cc(ccc2OCCN2CCCC2)Nc2nccc(n2)-c2cccc(c2)COC/1  remaining binding (binding; 0.1 µM): 66%
C=CC(=O)N1CCC([C@@H]2CCNc3c(C(N)=O)c(-c4ccc(Oc5ccccc5)cc4)nn32)CC1  inhibition (enzyme activity, inhibitor; 1 µM): 0%
CCCCC(=O)Nc1ccc(-c2ccc3ncn(CCC)c(=O)c3c2)cn1  remaining binding (binding, competition with immobilised ligand; 0.5 µM): 92%
COc1ccc2oc(-c3ccc4nc(N)oc4c3)c/c(=N\c3ccccc3NC(=O)CCN)c2c1  remaining binding (binding; 1 µM): 97%
